hERG protect: shields human hERG channel from block by proarrhythmic agents | AID 1511 | activation (rescue from dofetilide block), less the hit threshold, % at 10 µM | 0.51% of 310,000 active | CHO-hERG, FluxOR thallium flux, dofetilide IC70 present;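 active means activation above the mean of controls blocked by dofetilide plus 5 SD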;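 further: thallium influx through hERG after potassium depolarization seen as dye fluorescence rise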
KCNQ1 block: human KCNQ1 channel inhibition; P51787; CHO-K1 KCNQ1, FluxOR thallium flux fluorescence; stronger effect = higher value; B-score at 10 µM; 1.3% of 310,000 active; AID 2642;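 active means compounds whose thallium flux B-score, printed positive for inhibition, exceeds three library SD while starting fluorescence stays within three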;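 further: channel opened by potassium depolarization with thallium stimulus after 20 min compound exposure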
KCNK3 inh: human KCNK3 channel inhibition, primary screen; 0.84% of 340,000 active; CHO-KCNK3 thallium flux, FluxOR fluorescence; stronger effect = lower value; B-score at 10 µM; AID 602410;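 active means B-score under library mean minus 4 SD, starting fluorescence ratio at most library mean plus 5 SD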;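 further: more negative B-score means stronger inhibition of thallium flux through KCNK3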
KCNK9 block: inhibitors of human KCNK9 two-pore domain potassium channel; Q9NPC2; HEK293 KCNK9, FluxOR thallium flux fluorescence; stronger effect = lower value; B-score at 10 µM; 1.2% of 310,000 active; AID 488922;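 active means ratio B-score over 3 SD below the library mean, with starting fluorescence within 5 SD of its mean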;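 further: negative B-score means less thallium flux so channel inhibition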
Kir21 block: Kir2.1 (mouse) channel inhibition. P35561. 0.85% of 310,000 active. HEK293-Kir2.1, FluxOR thallium flux fluorescence; stronger effect = lower value. AID 1672. B-score at 10 µM;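 active means fluorescence ratio B-score at or below minus 3 SD of library scores, with starting-brightness B-score within 2 SD, cut at about -4.2 in these data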;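 further: channel flux triggered by added potassium and thallium sulfate stimulus; B-score of peak minus minimum fluorescence over baseline after thallium stimulus; more negative B-score means stronger Kir2.1 block with less thallium influx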
Target sequence (P35561 whole entry, looked up): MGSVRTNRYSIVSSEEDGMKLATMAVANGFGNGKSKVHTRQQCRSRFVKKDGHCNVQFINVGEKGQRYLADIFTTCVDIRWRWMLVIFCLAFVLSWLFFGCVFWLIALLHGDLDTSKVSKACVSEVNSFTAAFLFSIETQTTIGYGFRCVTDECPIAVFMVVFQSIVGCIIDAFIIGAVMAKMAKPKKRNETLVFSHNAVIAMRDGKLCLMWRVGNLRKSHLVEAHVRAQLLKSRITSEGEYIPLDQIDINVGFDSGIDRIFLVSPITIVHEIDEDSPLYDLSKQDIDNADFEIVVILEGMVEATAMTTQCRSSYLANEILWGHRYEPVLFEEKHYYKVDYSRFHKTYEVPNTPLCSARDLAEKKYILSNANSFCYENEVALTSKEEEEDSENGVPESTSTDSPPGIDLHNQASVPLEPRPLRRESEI
KCNQ1 act: potentiates or activates the human KCNQ1 potassium channel | P51787 | CHO-K1 KCNQ1, thallium flux FluxOR fluorescence; stronger effect = higher value | B-score at 10 µM | 0.35% of 310,000 active | AID 2648;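 active means fluorescence ratio B-score, a plate-corrected score, at least three library SD, with initial intensity B-score within 5 SD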
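assay system = CHO-K1 cells stably expressing KCNQ1 | medium = assay buffer, equal DMSO in all wells | timing = 37 °C overnight plating, 90-min dark dye load, 20-min compound pretreatment | measured by = kinetic FluxOR thallium fluorescence, 10-s 1-Hz baseline, 110-s post-stimulus read | measure = fluorescence change relative to baseline, converted to B score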
Each line names hits and unclear results; the compound was inactive in the other large screens. Most compounds without a hit are left out; they make up all but 3.7% or so of the library.

CCCCOC(=O)c1ccc(NC(=O)/C=C/c2cccs2)cc1	KCNQ1 block 13
COc1ccc(N2CCN(C(=O)c3cc(C)oc3C)CC2)cc1	none
CCn1cc(-c2ccccc2)c(C(=O)O)c1-c1ccc(OC)cc1	none
Cc1cnc(C)c(N2CCN(Cc3nc(-c4cccc(F)c4F)oc3C)CC2)n1	none
CC(C)(c1ccccc1)c1ccc(OCC(O)CN2CCCC2)cc1 (stereo unspecified)	Kir21 block -5.3
COC(=O)c1cn(C(=O)c2ccc(F)cc2)c2ccccc12	none
Cc1ccc(NC(=O)[C@H](C)NC(=O)C2CCN(C(=O)[C@@H](NC(=O)OC(C)(C)C)C(C)C)CC2)cc1	none
CN(C)CCCNC(=O)C[C@H]1C[C@H](C(=O)N2CCOCC2)[C@@]2(CCC3CCCC3)c3[nH]c4cc(CCC(=O)N(C)C)ccc4c3CCN2C1=O	none (no result: hERG protect, KCNQ1 block, KCNK9 block, Kir21 block, KCNQ1 act)
COC(=O)NC(=S)Nc1ccc(Oc2ccc(Cl)cc2Cl)c(Cl)c1	KCNQ1 act 16
Cc1ccc(S(=O)(=O)c2c(N)n(NC(=O)c3ccccc3C)c3nc4ccccc4nc23)cc1	KCNK3 inh -8.8
COc1cc(C#N)c(NC(=O)CN2CCN(CCO)CC2)cc1OC	none
COc1ccc(CNC(=O)COC(=O)c2ccc(S(=O)(=O)N3CCCCC3)cc2)cc1	none (no result: hERG protect, KCNQ1 block, KCNK9 block, Kir21 block, KCNQ1 act)
CN1CCN(CC(O)(c2ccc(Cl)cc2)c2ccc(Cl)cc2)CC1	Kir21 block -8.84
CCN(c1nc(N)c(C(=O)N=C(N)N)nc1Cl)C(C)C	Kir21 block -5.72
CC1(C)Cc2c(sc(/N=C/N3CCCC3)c2C#N)C(C)(C)N1	none
COC(=O)C1=C(Nc2ccccc2NS(=O)(=O)c2ccc(C(F)(F)F)cc2Cl)CSC1	KCNQ1 block 6
COc1ccc(C(=O)NC(=S)N(C)C2CCCCC2)cc1Br	hERG protect 6.2
C=CCNC(=S)Nc1sc2c(c1C(=O)OCC)CC(C(C)C)OC2 (stereo unspecified)	KCNQ1 act 48
Cc1occc1-c1nnc(SCC(=O)N2CCOCC2)n1CC(C)C	none
COc1ccc(Cl)cc1S(=O)(=O)N(C)CC(=O)N1CCOCC1	none
COC(CN(C)C(=O)c1cn(C)c2ccc(S(=O)(=O)N(C)C3CCCCC3)cc2c1=O)OC	none
NS(=O)(=O)c1cccc(NC(=O)c2cccs2)c1	none
COC(=O)c1ccc(C2N=C(c3cccs3)CC(c3ccccc3O)N2)cc1 (stereo unspecified)	KCNQ1 block 7
CCc1ccccc1NC(=S)N=Nc1c(O)n(C)c2ccc(S(=O)(=O)N3CCOCC3)cc12	none
Cc1cc(C)nc(NN2C(=O)C=CC2=O)n1	none
COc1ccc(OC)c(S(=O)(=O)N2CCC(C(=O)Nc3cccc(C)c3)CC2)c1	KCNQ1 block 6, KCNK9 block -7.92
Cc1nc(NC(=O)c2ccccc2)sc1C1(C)CC(c2ccccc2F)=NO1 (stereo unspecified)	none
Cc1ccc(NC(=O)c2ccc3c(c2)OCO3)cc1Cl	hERG protect 12.8
COc1ccc(N2C(=O)C3CCCN3C2=O)cc1 (stereo unspecified)	hERG protect 4.9
COc1ccc2c(c1)c(/C=C/c1cc[n+](C)cc1)cn2C	KCNK9 block -8
CCOc1cc(CNC2CCCC2)c(Cl)cc1OCC(=O)Nc1ccccc1	Kir21 block -4.47
CNC(=S)/N=C/NOCc1ccc(Cl)cc1Cl	KCNQ1 block 8
CCOC(=O)c1c(NC(=S)NCCc2ccccc2)sc2c1CC(C(C)C)OC2 (stereo unspecified)	KCNQ1 act 8
Cc1cccc(N=[N+]([O-])c2cccc(C)n2)n1	none (no result: hERG protect, KCNQ1 block, KCNK9 block, Kir21 block, KCNQ1 act)
COc1ccccc1CC(=O)N1CCCc2cc(C)ccc21	Kir21 block -7.27
CC(C)c1ccc(C2NC(=O)c3ccccc3O2)cc1 (stereo unspecified)	none
Cc1cccc(Sc2nc(-c3ccccc3)ccc2C#N)c1	KCNK9 block -6.6
Cc1cc(C(C)(C)C)oc1C(=O)N(CC(=O)NC1CCCC1)c1cccc(C(F)(F)F)c1	KCNK3 inh -9, KCNK9 block -8
COc1ccccc1NCC(=O)n1nc(C)cc1C	hERG protect 6.7
COc1ccc(-n2cc(CNCCc3ncc(C)[nH]3)c(-c3ccccc3Cl)n2)cc1	Kir21 block -4.8
COc1ccc(C)cc1NC(=O)C(=O)NNC(=O)c1ccco1	hERG protect 34, KCNQ1 act 29
COc1ccc(CN2C(=O)c3ccccc3C(/C=N/OCc3ccc(Cl)cc3)C2=O)cc1 (stereo unspecified)	KCNQ1 block 7
Cc1ccc(S(=O)(=O)N2CCCC2)s1	none
C=CCn1c(SCC(=O)c2ccc(Cl)cc2)nnc1-c1ccc2c(c1)OCO2	Kir21 block -5.4
Cc1cc(C(=O)NNC(=O)c2ccc(C(F)(F)F)cc2)no1	none
COc1ccc(-c2noc(C3CCCN(S(=O)(=O)c4ccc(C)c(Cl)c4)C3)n2)cc1OC (stereo unspecified)	none
COc1ccc(NC(=S)NCCSc2ccc(Cl)cc2)c(OC)c1	none
Oc1c(N=NC(=S)Nc2ccccc2F)c2ccccc2n1Cc1ccccc1F	hERG protect 29, KCNQ1 act 23
COc1cccc(NC(=S)N(Cc2ccco2)C(C)c2ccco2)c1 (stereo unspecified)	none
COc1ccc(CCN2C(=O)CSC2=S)cc1OC	hERG protect 4.7
CCCCCC(=O)N(Cc1ccccc1)c1c(N)n(CCOC)c(=O)[nH]c1=O	none
O=C(Nc1ncc([N+](=O)[O-])s1)c1cccc([N+](=O)[O-])c1	KCNQ1 block 8
Cc1ccc(NC(=O)NNC(=O)c2cc3ccccc3cc2O)c(C)c1	none
Cc1cccc(C(=O)Nc2ccc(C(=O)Nc3ccc(O)cc3)cc2)c1	none
CSc1cc(-c2ccncc2)nc(-c2ccc(Cl)cc2)c1	none
COc1ccc(C2=NN(C(=O)c3ccccc3)C(c3ccc(OC)c(OC)c3)C2)cc1OC (stereo unspecified)	none
Cc1ccccc1Nc1nc(-c2sc(NC(=O)c3ccc([N+](=O)[O-])cc3)nc2C)cs1	KCNQ1 block 7 (no result: KCNK3 inh)
N#Cc1c(NC(=O)CSc2ccccn2)oc(-c2ccccc2)c1-c1ccccc1	KCNQ1 block 7
O=C(Nc1ccc(NC(=O)c2cccc([N+](=O)[O-])c2)cc1)c1cccc([N+](=O)[O-])c1	none
CCCCOC(=O)c1ccc(NC(=S)NC(=O)c2c(Cl)cnn2CC)cc1	KCNQ1 act 75
Cc1ccc(S(=O)(=O)Nc2ccccc2C(N)=O)cc1	none
C/C(=N/NS(=O)(=O)c1ccc(C(C)(C)C)cc1)c1ccc2c(c1)OCO2	none
COc1ccc(S(=O)(=O)Nc2ccc(Cc3ccncc3)cc2)cc1C	none
O=S(=O)(c1cccc(-c2nnc(SCc3ccc(Cl)cc3)o2)c1)N1CCCCC1	KCNK9 block -7.21
Oc1ccc2ccccc2c1-c1sc(Nc2ccccc2)n[n+]1-c1ccc(F)cc1	KCNQ1 block 9

Screening data from PubChem BioAssay.
